Shown is part of a subset that was picked to be rich in hits.
bCat KO growth – beta-catenin-lacking colon tumor cell growth suppression; HCT116 beta-catenin knockout viability, CellTiter-Glo, 60 h; stronger effect = lower value; viability, % at 10 µM; 140,000 compounds, 1.5% hits; AID 818;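 active = viability at or under a set limit, the compound median less 4 SD, cut at about 6% in these data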;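 also: 0% = Hyamine 1622 control at 20 µM and 100% = untreated cell control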
H69AR inhibit – growth inhibitors of human H69AR lung tumor cells. H69AR lung tumor viability, ATP luminescence, 72 h; stronger effect = lower value. 85,000 compounds, 6% hits. viability, % at 10 µM;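 active = viability at or below 40%; inactive = viability above 40%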;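 also: multidrug resistant small cell line overexpressing MRP-1 efflux transporter; 100% = mean luminescence of untreated control wells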
Fibroblast inh – blocks proliferation of human lung fibroblasts | LL 47 human lung fibroblast viability, ATP luminescence; stronger effect = lower value | viability, % at 10 µM | 85,000 compounds, 1.1% hits | AID 719;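 active = viability at or below 50% in the single dose screen; inactive = viability above 50%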;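 also: compound exposure lasted 72 h before the ATP readout; 100% = median luminescence of untreated cell-only wells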
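test system = LL 47 human lung fibroblasts | amount = 1,150 fibroblasts seeded per well | medium = 15% FBS in IMEM | times = overnight cell rest, 72 h compound treatment at 37 °C | measured by = CellTiter-Glo luminescence measuring cellular ATP | read-out = viability percentage against median untreated-cell control | benchmarks = cell-only wells, no compound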
HUVEC prolif 384 – blocks proliferation of human endothelial cells. 86,000 compounds, 1.1% hits. viability, % at 10 µM (by protocol). HUVEC proliferation, CellTiter-Glo luminescence, 72 h; stronger effect = lower value;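 active = viability at or below 30%; inactive = viability above 30%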;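 also: 100% = median luminescence of DMSO-only cell control wells on each plate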
HCT116 PTEN-null – growth suppressors of cells with PTEN tumor suppressor deletion. HCT116 PTEN-null viability, CellTiter-Glo, 60 h; stronger effect = lower value. viability, % at 10 µM. 140,000 compounds, 1.2% hits. AID 827;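 active = viability at or below a set limit, 4 SD under the median of all tested compounds, cut at about 3.7% in these data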;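 also: PTEN knockout HCT116 line with beta catenin targeted HCT116 as companion control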
* marks the source's active call; other numbers are inactive results; . = no result given.

SMILES	bCat KO growth	H69AR inhibit	Fibroblast inh	HUVEC prolif 384	HCT116 PTEN-null
O=C(Nc1cccc(Cl)c1)Nc1nnc(CC2=CCCCC2)s1	8.0	.	.	.	3.4*
O=C(/C=C/c1cn(CC(O)CN2CCCCCC2)c2ccccc12)c1cccs1 (configuration not stated)	1.2*	.	.	.	1.9*
Cn1nnnc1Sc1nc(-c2cccnc2)nc2ccccc12	.	0.0*	11.7*	86.5	.
CCOC(=O)CCS(=O)(=O)c1nc(-c2ccccc2)cc(C(F)(F)F)n1	90.2	0.8*	3.0*	28.4*	95.6
N=C1C(c2nc(-c3ccc(Cl)cc3)cs2)=C(O)CN1CCCN1CCOCC1	55.8	62.4	106.6	10.0*	60.4
CCn1cc(C(=O)NCc2ccc3c(c2)OCO3)c(=O)c2cc(F)c(N3CCN(C)CC3)cc21	2.5*	21.0*	92.5	79.1	2.3*
Cc1c(CCOC(=O)CC23CC4CC(CC(C4)C2)C3)sc[n+]1CC(=O)c1ccc(Br)cc1	4.8*	1.3*	26.4*	2.2*	7.5
CCOC(=O)C1=C(O)c2ccccc2C(=O)/C1=C\c1ccc(CC)cc1	74.3	.	.	.	67.8
COc1cccc(CSc2nc3cc4c(cc3cc2C)OCCO4)c1	72.8	.	.	.	65.3
CC(C)(C)n1nnnc1C(c1cccs1)N(Cc1cccnc1)Cc1ccccc1Cl (configuration not stated)	13.1	4.0*	89.0	70.2	12.1
Cc1ccc(-c2nc(N)sc2-c2ccccc2)cc1C	90.8	.	.	.	103.7
COc1ccccc1N1C(=O)N(C(C)=O)C2C1Nc1ccccc1N2C (configuration not stated)	83.2	30.5*	90.1	25.5*	93.4
CCCSc1nc(SCC(=O)NCc2ccccc2)c2c3c(sc2n1)COC(C)(CC)C3 (configuration not stated)	96.2	37.2*	86.7	67.0	97.2
OC(CNCc1ccco1)Cn1c2ccc(Br)cc2c2cc(Br)ccc21 (configuration not stated)	2.1*	.	.	.	1.7*
Cc1nc2sccn2c(=O)c1Br	86.9	.	.	.	92.2
COC(=O)C1(C(F)(F)F)N=C2Sc3ccccc3N2C(N2CCOCC2)=N1 (configuration not stated)	4.7*	94.5	103.0	99.0	17.1
COc1ccc(Nc2ncnc3c2oc2ccccc23)cc1	85.4	38.7*	97.8	91.3	79.6
O=C(COC(=O)c1n[nH]c2ccccc12)NC(=O)NC1CCCC1	96.8	92.0	101.5	97.7	105.1
CC1(NC(=O)c2cc(S(=O)(=O)N3CCCCC3)ccc2Cl)CCS(=O)(=O)C1 (configuration not stated)	97.7	.	.	.	98.7
O=C1c2ccccc2NC(c2ccc(Cl)cc2Cl)N1O (configuration not stated)	3.5*	.	72.2	80.3	8.5
CCCCN(CC)c1nc(N)c(C#N)c(CC#N)c1C#N	85.9	88.9	96.5	77.6	83.3
Cc1ccccc1[C@@H]1C(C#N)=C(N)S[C@H]1C(=O)c1ccccc1	81.7	.	.	.	86.5
CC1(C)Cc2c(c(N3CCOCC3)nc3sc4c(NCc5ccco5)nnnc4c23)CS1	48.0	37.0*	84.4	87.2	47.8
Nc1ccc2nc(-c3ccc(N)c(Cl)c3)[nH]c2c1	66.3	49.8	104.8	85.8	64.7
COC(=O)CC1Oc2ccc(C)cc2NC1=O (configuration not stated)	86.9	91.9	104.5	103.3	87.5
SMILES	bCat KO growth	H69AR inhibit	Fibroblast inh	HUVEC prolif 384	HCT116 PTEN-null
CN1CCN(c2nc(-c3ccccc3)c3cc(Cl)ccc3n2)CC1	56.0	38.8*	72.1	49.5	43.9
COc1ccc(N=C2C(=O)N3c4c(cccc42)C(C)=CC3(C)C)cc1	15.8	.	.	.	17.4
COc1ccccc1NC(=O)Cn1nnc(-c2ccccc2NC(=O)c2ccco2)n1	87.8	15.9*	47.4*	38.8	102.5
CCCCNC(=O)c1onc(CSc2ccc(C(C)C)cc2)c1C(=O)O	94.8	.	.	.	101.7
Cc1ccc(-c2nnc(N3CCN(C(=O)c4ccco4)CC3)c3ccccc23)cc1	53.4	53.7	84.2	79.8	49.3
CC(=O)Nc1ccc(S(=O)(=O)NC2=C(N3CCN(c4ccc(F)cc4)CC3)C(=O)c3ccccc3C2=O)cc1	2.0*	65.1	71.8	4.8*	2.1*
Nc1nnc(-c2cc3ccccc3oc2=O)s1	75.4	95.0	99.6	87.4	80.7
Cc1nc2ccc(S(=O)(=O)NC(C(=O)Nc3nc4ccc(Cl)cc4s3)C(C)C)cc2s1 (configuration not stated)	48.8	30.5*	96.4	96.3	53.5
Cc1ccc(S(=O)(=O)NCCCCCC(=O)Nc2cccc(C)c2)cc1	89.8	.	.	.	86.5
C=CCOn1c(=O)c(=O)n(OCc2ccccc2)c2ccccc21	101.9	80.8	116.4	107.0	104.6
CCCCc1ccc(-c2csc(/C(C#N)=C\c3ccc(C)o3)n2)cc1	95.4	.	.	.	86.8
C#CCN1C(=O)C(O)(CC(=O)c2cccc(OC)c2)c2ccccc21 (configuration not stated)	33.8	19.9*	101.6	92.9	19.3
COC(=O)N/N=C/c1cccc(OCCSc2ccc(Cl)cc2)c1	91.0	.	.	.	77.4
c1ccc2sc(N3CCOCC3)nc2c1	99.3	94.1	109.8	102.3	.
CCOC(=O)CNC(=O)CSc1nc2cccnc2n1Cc1ccccc1	91.6	93.2	103.3	105.5	91.1
Cc1cnc(C(=O)Nc2nccs2)cn1	88.1	95.7	102.5	86.8	96.7
Cn1c(C(=O)NCCCN2CCCC2=O)cc2c(=O)n3ccccc3nc21	.	94.9	100.8	91.0	.
O=S(=O)(c1ccc2nc(SCc3cccc(Cl)c3)[nH]c2c1)N1CCOCC1	74.6	.	.	.	81.4
CCOC(CNc1c([N+](=O)[O-])c(=O)n(C)c(=O)n1C)OCC	94.1	.	.	.	94.4
CCNC(=S)NNC(=O)c1cc(-c2cc(C)ccc2C)nc2ccccc12	106.3	.	.	.	89.8
CC(C)c1cccc(C(C)C)c1NC(=O)Cn1c(=O)cnc2ccccc21	78.0	.	.	.	87.7
COc1ccccc1S(=O)(=O)Cc1ccc(C(=O)N2CCN(c3ccccc3)CC2)o1	65.7	79.5	94.6	106.5	64.5
COc1ccc(C(=O)Nc2ccc(-c3ccc(C)o3)cc2)cc1S(=O)(=O)N1CCOCC1	5.7*	21.8*	73.3	53.3	11.2
COc1nc2c(C)cccc2cc1-c1noc(-c2ccncc2)n1	.	70.3	98.9	94.6	.
C/C(=N\NC(=O)c1cccc(Cl)c1)C1C(=O)c2ccccc2C1=O	71.8	.	.	.	61.4
Cc1cc(CN2C(=O)c3ccccc3C2=O)cc(N2CCOCC2)c1	100.7	100.7	104.9	99.0	105.7
O=S(=O)(Nc1cccc2nsnc12)c1ccccc1	91.4	96.7	101.2	83.5	100.2
CC(=O)SC(C[N+](=O)[O-])c1cn(C(C)=O)c2ccccc12 (configuration not stated)	74.8	2.3*	2.6*	101.2	89.4
CCOC(=O)c1c(NC(=O)C2COc3ccccc3O2)sc(C(C)=O)c1C (configuration not stated)	66.5	21.0*	83.8	22.8*	62.6
